Experimental data: ChEMBL document CHEMBL2157880, “Synthesis, antimycobacterial and antibacterial activity of ciprofloxacin derivatives containing a N-substituted benzyl moiety” (2012)
Converted amounts (≈) assume the structure as drawn.

How the values were obtained:
Type in all cases: functional
[1] = test system: Mycobacterium tuberculosis; assay: Antimycobacterial activity against Mycobacterium tuberculosis H37Rv ATCC 27294 by microplate alamar blue assay
In short: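 Microplate Alamar Blue fluorescence assay on strain H37Rv ATCC 27294. MIC was the lowest concentration cutting fluorescence by ≥90% against the mean of replicate bacterium-only controls.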

Staphylococcus aureus [2] = assay: Antibacterial activity against Staphylococcus aureus ATCC 2592 after 18 to 24 hrs by NCCLS method
In short: (§1)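 Standard NCCLS (M100-S11) MIC testing against Gram-positive and Gram-negative strains. Plates were incubated at 35 °C for 18–24 h. The MIC was read as the lowest concentration giving complete inhibition of visible bacterial growth.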

Staphylococcus aureus [3] = assay: Antibacterial activity against methicillin-sensitive Staphylococcus aureus 10-11 after 18 to 24 hrs by NCCLS method; in short: as §1
Staphylococcus aureus [4] = assay: Antibacterial activity against methicillin-sensitive Staphylococcus aureus 10-13 after 18 to 24 hrs by NCCLS method; in short: as §1
Staphylococcus aureus [5] = assay: Antibacterial activity against methicillin-sensitive Staphylococcus aureus 10-14 after 18 to 24 hrs by NCCLS method; in short: as §1
Staphylococcus aureus [6] = assay: Antibacterial activity against methicillin-resistant Staphylococcus aureus 10-11 after 18 to 24 hrs by NCCLS method
In short: (§2)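 Incubated at 35 °C for 18–24 h under NCCLS (M100-S11) standards. MIC was read as the lowest concentration giving complete inhibition of visible bacterial growth.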

Staphylococcus aureus [7] = assay: Antibacterial activity against methicillin-resistant Staphylococcus aureus 10-13 after 18 to 24 hrs by NCCLS method; in short: as §2
Staphylococcus aureus [8] = assay: Antibacterial activity against methicillin-resistant Staphylococcus aureus 10-15 after 18 to 24 hrs by NCCLS method; in short: as §2
[9] = test system: Staphylococcus epidermidis; assay: Antibacterial activity against methicillin-sensitive Staphylococcus epidermidis 10-11 after 18 to 24 hrs by NCCLS method; in short: as §1
[10] = test system: Staphylococcus epidermidis; assay: Antibacterial activity against methicillin-sensitive Staphylococcus epidermidis 10-15 after 18 to 24 hrs by NCCLS method; in short: as §2
[11] = test system: Staphylococcus epidermidis; assay: Antibacterial activity against methicillin-resistant Staphylococcus epidermidis 10-10 after 18 to 24 hrs by NCCLS method; in short: as §2
[12] = test system: Staphylococcus epidermidis; assay: Antibacterial activity against methicillin-resistant Staphylococcus epidermidis 10-13 after 18 to 24 hrs by NCCLS method; in short: as §2
Enterococcus faecalis [13] = assay: Antibacterial activity against Enterococcus faecalis 10-5 after 18 to 24 hrs by NCCLS method; in short: as §1
Enterococcus faecalis [14] = assay: Antibacterial activity against Enterococcus faecalis 10-6 after 18 to 24 hrs by NCCLS method; in short: as §1
Enterococcus faecalis [15] = assay: Antibacterial activity against Enterococcus faecalis 10-7 after 18 to 24 hrs by NCCLS method; in short: as §1
Enterococcus faecium [16] = assay: Antibacterial activity against Enterococcus faecium 10-6 after 18 to 24 hrs by NCCLS method; in short: as §1
Enterococcus faecium [17] = assay: Antibacterial activity against Enterococcus faecium 10-9 after 18 to 24 hrs by NCCLS method; in short: as §1
Streptococcus pneumoniae [18] = assay: Antibacterial activity against Streptococcus pneumoniae 10-1 after 18 to 24 hrs by NCCLS method; in short: as §1
Streptococcus pneumoniae [19] = assay: Antibacterial activity against Streptococcus pneumoniae 10-6 after 18 to 24 hrs by NCCLS method; in short: as §1
Escherichia coli [20] = assay: Antibacterial activity against Escherichia coli ATCC 25922 after 18 to 24 hrs by NCCLS method; in short: as §1
Escherichia coli [21] = assay: Antibacterial activity against Escherichia coli 10-1 after 18 to 24 hrs by NCCLS method; in short: as §1
Escherichia coli [22] = assay: Antibacterial activity against Escherichia coli 10-2 after 18 to 24 hrs by NCCLS method; in short: as §1
Escherichia coli [23] = assay: Antibacterial activity against Escherichia coli 10-3 after 18 to 24 hrs by NCCLS method; in short: as §1
Escherichia coli [24] = assay: Antibacterial activity against extended spectrum beta-lactamases producing Escherichia coli 10-2 after 18 to 24 hrs by NCCLS method; in short: as §1
Escherichia coli [25] = assay: Antibacterial activity against extended spectrum beta-lactamases producing Escherichia coli 10-3 after 18 to 24 hrs by NCCLS method; in short: as §1
Escherichia coli [26] = assay: Antibacterial activity against extended spectrum beta-lactamases producing Escherichia coli 10-4 after 18 to 24 hrs by NCCLS method; in short: as §1
Klebsiella pneumoniae [27] = assay: Antibacterial activity against Klebsiella pneumoniae 10-2 after 18 to 24 hrs by NCCLS method; in short: as §1
Klebsiella pneumoniae [28] = assay: Antibacterial activity against Klebsiella pneumoniae 10-3 after 18 to 24 hrs by NCCLS method; in short: as §1
Klebsiella pneumoniae [29] = assay: Antibacterial activity against Klebsiella pneumoniae 10-4 after 18 to 24 hrs by NCCLS method; in short: as §1
Klebsiella pneumoniae [30] = assay: Antibacterial activity against extended spectrum beta-lactamases producing Klebsiella pneumoniae 10-1 after 18 to 24 hrs by NCCLS method; in short: as §1
Klebsiella pneumoniae [31] = assay: Antibacterial activity against extended spectrum beta-lactamases producing Klebsiella pneumoniae 10-2 after 18 to 24 hrs by NCCLS method; in short: as §1
Klebsiella pneumoniae [32] = assay: Antibacterial activity against extended spectrum beta-lactamases producing Klebsiella pneumoniae 10-3 after 18 to 24 hrs by NCCLS method; in short: as §1
Pseudomonas aeruginosa [33] = assay: Antibacterial activity against Pseudomonas aeruginosa 10-5 after 18 to 24 hrs by NCCLS method; in short: as §1
Pseudomonas aeruginosa [34] = assay: Antibacterial activity against Pseudomonas aeruginosa 10-9 after 18 to 24 hrs by NCCLS method; in short: as §1
Pseudomonas aeruginosa [35] = assay: Antibacterial activity against Pseudomonas aeruginosa 10-12 after 18 to 24 hrs by NCCLS method; in short: as §1
Pseudomonas aeruginosa [36] = assay: Antibacterial activity against Pseudomonas aeruginosa 10-15 after 18 to 24 hrs by NCCLS method; in short: as §1
Pseudomonas aeruginosa [37] = assay: Antibacterial activity against Pseudomonas aeruginosa 10-18 after 18 to 24 hrs by NCCLS method; in short: as §1
Pseudomonas aeruginosa [38] = assay: Antibacterial activity against Pseudomonas aeruginosa 10-20 after 18 to 24 hrs by NCCLS method; in short: as §1

SMILES	MIC [1] [µg/mL]	MIC (Staphylococcus aureus [2]) [µg/mL]	MIC (Staphylococcus aureus [3]) [µg/mL]	MIC (Staphylococcus aureus [4]) [µg/mL]	MIC (Staphylococcus aureus [5]) [µg/mL]	MIC (Staphylococcus aureus [6]) [µg/mL]	MIC (Staphylococcus aureus [7]) [µg/mL]	MIC (Staphylococcus aureus [8]) [µg/mL]	MIC [9] [µg/mL]	MIC [10] [µg/mL]	MIC [11] [µg/mL]	MIC [12] [µg/mL]	MIC (Enterococcus faecalis [13]) [µg/mL]	MIC (Enterococcus faecalis [14]) [µg/mL]	MIC (Enterococcus faecalis [15]) [µg/mL]	MIC (Enterococcus faecium [16]) [µg/mL]	MIC (Enterococcus faecium [17]) [µg/mL]	MIC (Streptococcus pneumoniae [18]) [µg/mL]	MIC (Streptococcus pneumoniae [19]) [µg/mL]	MIC (Escherichia coli [20]) [µg/mL]	other results
O=C(O)c1cn(C2CC2)c2cc(N3CCN(Cc4ccc(OCc5ccccc5)cc4)CC3)c(F)cc2c1=O	32 (≈ 60.7 µM)	4 (≈ 7.58 µM)	0.25 (≈ 0.474 µM)	0.5 (≈ 0.948 µM)	0.5 (≈ 0.948 µM)	32 (≈ 60.7 µM)	128 (≈ 243 µM)	128 (≈ 243 µM)	1 (≈ 1.9 µM)	32 (≈ 60.7 µM)	16 (≈ 30.3 µM)	32 (≈ 60.7 µM)	8 (≈ 15.2 µM)	64 (≈ 121 µM)	32 (≈ 60.7 µM)	8 (≈ 15.2 µM)	32 (≈ 60.7 µM)	8 (≈ 15.2 µM)	32 (≈ 60.7 µM)	1 (≈ 1.9 µM)	MIC (Escherichia coli [21]): > 128 µg/mL; MIC (Escherichia coli [22]): 32 µg/mL (≈ 60.7 µM); MIC (Escherichia coli [23]): > 128 µg/mL; MIC (Escherichia coli [24]): > 128 µg/mL; MIC (Escherichia coli [25]): > 128 µg/mL; MIC (Escherichia coli [26]): > 128 µg/mL; MIC (Klebsiella pneumoniae [27]): > 128 µg/mL; MIC (Klebsiella pneumoniae [28]): 32 µg/mL (≈ 60.7 µM); MIC (Klebsiella pneumoniae [29]): > 128 µg/mL; MIC (Klebsiella pneumoniae [30]): > 128 µg/mL; MIC (Klebsiella pneumoniae [31]): > 128 µg/mL; MIC (Klebsiella pneumoniae [32]): > 128 µg/mL; MIC (Pseudomonas aeruginosa [33]): 16 µg/mL (≈ 30.3 µM); MIC (Pseudomonas aeruginosa [34]): 32 µg/mL (≈ 60.7 µM); MIC (Pseudomonas aeruginosa [35]): 32 µg/mL (≈ 60.7 µM); MIC (Pseudomonas aeruginosa [36]): 128 µg/mL (≈ 243 µM); MIC (Pseudomonas aeruginosa [37]): 64 µg/mL (≈ 121 µM); MIC (Pseudomonas aeruginosa [38]): 32 µg/mL (≈ 60.7 µM)
COc1cc(CN2CCN(c3cc4c(cc3F)c(=O)c(C(=O)O)cn4C3CC3)CC2)ccc1OCc1ccccc1	16 (≈ 28.7 µM)	2 (≈ 3.59 µM)	0.5 (≈ 0.897 µM)	2 (≈ 3.59 µM)	1 (≈ 1.79 µM)	> 128	> 128	> 128	1 (≈ 1.79 µM)	32 (≈ 57.4 µM)	128 (≈ 230 µM)	64 (≈ 115 µM)	32 (≈ 57.4 µM)	64 (≈ 115 µM)	32 (≈ 57.4 µM)	16 (≈ 28.7 µM)	32 (≈ 57.4 µM)	16 (≈ 28.7 µM)	32 (≈ 57.4 µM)	0.5 (≈ 0.897 µM)	MIC (Escherichia coli [21]): > 128 µg/mL; MIC (Escherichia coli [22]): 32 µg/mL (≈ 57.4 µM); MIC (Escherichia coli [23]): > 128 µg/mL; MIC (Escherichia coli [24]): > 128 µg/mL; MIC (Escherichia coli [25]): > 128 µg/mL; MIC (Escherichia coli [26]): > 128 µg/mL; MIC (Klebsiella pneumoniae [27]): > 128 µg/mL; MIC (Klebsiella pneumoniae [28]): 32 µg/mL (≈ 57.4 µM); MIC (Klebsiella pneumoniae [29]): > 128 µg/mL; MIC (Klebsiella pneumoniae [30]): > 128 µg/mL; MIC (Klebsiella pneumoniae [31]): > 128 µg/mL; MIC (Klebsiella pneumoniae [32]): > 128 µg/mL; MIC (Pseudomonas aeruginosa [33]): 32 µg/mL (≈ 57.4 µM); MIC (Pseudomonas aeruginosa [34]): 64 µg/mL (≈ 115 µM); MIC (Pseudomonas aeruginosa [35]): 32 µg/mL (≈ 57.4 µM); MIC (Pseudomonas aeruginosa [36]): 64 µg/mL (≈ 115 µM); MIC (Pseudomonas aeruginosa [37]): 32 µg/mL (≈ 57.4 µM); MIC (Pseudomonas aeruginosa [38]): 32 µg/mL (≈ 57.4 µM)
